In brackets after ≈: the same amount, converted by molar mass.

In experiment [1] the test system is Mycobacterium tuberculosis. As to the kind of experiment: Antitubercular activity against Mycobacterium tuberculosis H37Rv ATCC 27294 after 28 days by agar dilution method. Type of experiment: functional. Conditions: H37Rv ATCC 27294, 672 h. In short, it runs like this: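 Twofold serial dilutions incorporated into Middlebrook 7H11 agar with OADC, final 25–0.78 μg/mL. Inoculum from fresh 7H11/OADC slants, 1 mg/mL wet weight in 0.05% Tween 80 saline diluted 10⁻² (~10⁷ cfu/mL); 5 μL spotted per tube.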
For orientation: Agar dilution tests growth on a series of plates holding different concentrations.

The test system of another experiment is HeLa. The experiment in a line: Cytotoxicity against human HeLa cells after 48 hrs after MTT assay. Type of experiment: cell-based. The gist of the method:
(§1)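 Cells grown in DMEM with 10% FBS, 37 °C, 5% CO₂. Seeded in 96-well plates and preincubated 24 h before compound, tested at 1, 10, 100, 1000 μM in triplicate wells, 48 h continuous exposure. MTT (10 μL of 5%) added for 60 min, stain eluted with DMSO, absorbance read at 560 nm. IC50 from dose–response curves versus control; mean ± SD of three experiments.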

The next experiment relates to A549. The experiment in a line: Cytotoxicity against human A549 cells after 48 hrs after MTT assay. It counts as cell-based. Conditions: A549, 48 h. The gist of the method: as §1
For orientation: Tetrazolium dyes change colour on reduction, which living cells bring about.

In the next experiment the test system is DU-145. As to the kind of experiment: Cytotoxicity against human DU145 cells after 48 hrs after MTT assay. It counts as cell-based. Conditions: DU-145, 48 h. The gist of the method: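 Cells kept in MEM with nonessential amino acids, 1 mM sodium pyruvate, bovine insulin, 10% FBS. Seeded in 96-well plates and preincubated 24 h, then exposed 48 h to 1, 10, 100, 1000 μM in triplicate wells. MTT (10 μL of 5%) for 60 min, DMSO elution, absorbance read at 560 nm. IC50 versus control absorbance; mean ± SD of three experiments.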

Another experiment concerns SK-N-SH. As to the kind of experiment: Cytotoxicity against human SK-N-SH cells after 48 hrs after MTT assay. It counts as cell-based. The gist of the method: as §1
Experiment [2] deals with Mycobacterium tuberculosis. As to the kind of experiment: Ratio of pyrazinamide MIC to compound MIC against Mycobacterium tuberculosis H37Rv ATCC 27294. Type of experiment: functional.
Experiment [3] relates to Mycobacterium tuberculosis. The experiment in a line: Ratio of ethambutol MIC to compound MIC against Mycobacterium tuberculosis H37Rv ATCC 27294. It counts as functional.
A short description of experiment [4]: Selectivity index ratio of IC50 for human HeLa cells to MIC for Mycobacterium tuberculosis H37Rv ATCC 27294. It counts as functional.
Experiment [5] is described as follows: Selectivity index ratio of IC50 for human A549 cells to MIC for Mycobacterium tuberculosis H37Rv ATCC 27294. Type of experiment: functional.
Experiment [6] can be described thus: Selectivity index ratio of IC50 for human DU145 cells to MIC for Mycobacterium tuberculosis H37Rv ATCC 27294. Type of experiment: functional, DU-145.
Experiment [7] in a line: Selectivity index ratio of IC50 for human SK-N-SH cells to MIC for Mycobacterium tuberculosis H37Rv ATCC 27294. Type of experiment: functional.

In general, MIC refers to the lowest concentration that inhibits growth of the organism. Low readings indicate greater potency, high ones weaker potency. In general, IC50 refers to the midpoint of a concentration-inhibition curve. As for `CC(c1ccc2sc3ccccc3c2c1)n1cc(COCc2ccccc2)nn1` (stereo unspecified), in experiment [1], the minimal inhibitory concentration (MIC) was 7.84 µM (≈ 3.13 µg/mL). Also, the IC50 came to 438 µM in the experiment on HeLa, 189 µM in the experiment with A549, 225 µM with DU-145 and 103 µM in the experiment on SK-N-SH.
For the compound `CC(c1ccc2c(c1)c1ccccc1n2C)n1cc(-c2ccccc2)nn1` (stereo unspecified), in experiment [1], the MIC was 71 µM (≈ 25 µg/mL).
For the compound `CC(c1ccc2c(c1)c1ccccc1n2C)n1cc(-c2ccc(C(C)(C)C)cc2)nn1` (stereo unspecified), the minimal inhibitory concentration (MIC) in experiment [1] came to 30.6 µM (≈ 12.5 µg/mL).
Compound `CCCCc1cn(C(C)c2ccc3sc4ccccc4c3c2)nn1` (stereo unspecified) came in with an MIC in [1] of 4.66 µM (≈ 1.56 µg/mL). Further, the half-inhibitory concentration (IC50) turned out to be 62 µM in the experiment on HeLa, 80 µM in the experiment on A549, 107 µM in the experiment on DU-145 and 101 µM with SK-N-SH.
For the compound `CCCCc1cn(C(C)c2ccc3c(c2)c2ccccc2n3C)nn1` (stereo unspecified), the MIC in experiment [1] amounted to 75.3 µM (≈ 25 µg/mL).
In the case of `CC(c1ccc2sc3ccccc3c2c1)n1cc(-c2ccc(Cl)cc2Cl)nn1` (stereo unspecified), the MIC in experiment [1] is 3.68 µM (≈ 1.56 µg/mL). Besides, the IC50 in the experiment with HeLa is 162 µM; with A549, 400 µM; in the experiment with DU-145 it was 150 µM; in the experiment on SK-N-SH it was 477 µM.
Take `CC(c1ccc2sc3ccccc3c2c1)n1cc(-c2ccc(C(C)(C)C)cc2)nn1` (stereo unspecified): in experiment [1], the minimal inhibitory concentration (MIC) amounted to 1.89 µM (≈ 0.778 µg/mL). Further, the Ratio amounted to 26 in experiment [2]; 4 in [3]; 55 in experiment [4]; 55 in [5]; 55 in experiment [6]; 55 in experiment [7]. For the same compound, the IC50 with HeLa is 191 µM; in the experiment on A549, 482 µM; in the experiment with DU-145 it was 105 µM; in the experiment on SK-N-SH, 260 µM.
Turning to `CC(c1ccc2c(c1)c1ccccc1n2C)n1cc(-c2ccccc2[N+](=O)[O-])nn1` (stereo unspecified), it took 31.5 µM (≈ 12.5 µg/mL) to inhibit growth in experiment [1] (MIC).
Same read-out and setting: as for `NC(=O)c1cnccn1` [PYRAZINAMIDE], the figure is 50.1 µM (≈ 6.17 µg/mL).
Take `CC(c1ccc2sc3ccccc3c2c1)n1cc(-c2ccc(F)cc2Cl)nn1` (stereo unspecified): the minimal inhibitory concentration (MIC) in experiment [1] was determined as 1.91 µM (≈ 0.779 µg/mL). For the same compound, the Ratio came to 26 in experiment [2]; 4 in experiment [3]; 55 in experiment [4]; 55 in experiment [5]; 55 in [6]; 55 in experiment [7]. Further, the half-maximal inhibitory concentration (IC50) in the experiment with HeLa turned out to be 155 µM; with A549, 249 µM; in the experiment on DU-145 it was 147 µM; in the experiment with SK-N-SH it was 342 µM.
Consider `CC(c1ccc2sc3ccccc3c2c1)n1cc(-c2ccccc2)nn1` (stereo unspecified), for which 4.4 µM (≈ 1.56 µg/mL) was the least that counted as inhibitory in experiment [1] (MIC). The IC50 in the experiment on HeLa is 329 µM; with A549, 444 µM; with DU-145, 90 µM; in the experiment with SK-N-SH, 291 µM.
The compound `CC(c1ccc2sc3ccccc3c2c1)n1cc(-c2ccc([N+](=O)[O-])cc2)nn1` (stereo unspecified) displayed an MIC in experiment [1] of 3.9 µM (≈ 1.56 µg/mL). Further, the 50% inhibitory concentration (IC50) in the experiment with HeLa was 210 µM; in the experiment with A549 it was 852 µM; in the experiment with DU-145, 138 µM; in the experiment with SK-N-SH, 30 µM.
For `CCCCc1cn(C(C)c2ccc3oc4ccccc4c3c2)nn1` (stereo unspecified), the MIC in [1] turned out to be 39.2 µM (≈ 12.5 µg/mL).
Still for that read-out and setting: as for `CC(c1ccc2sc3ccccc3c2c1)n1cc(-c2ccsc2)nn1` (stereo unspecified), the figure is 34.6 µM (≈ 12.5 µg/mL).
In [1], `COc1ccc2cc(-c3cn(C(C)c4ccc5sc6ccccc6c5c4)nn3)ccc2c1` (stereo unspecified) had an MIC of 28.7 µM (≈ 12.5 µg/mL).
On to `CC(c1ccc2sc3ccccc3c2c1)n1cc(-c2cc(F)ccc2F)nn1` (stereo unspecified), for which the MIC in [1] is 3.98 µM (≈ 1.56 µg/mL). In addition, the 50% inhibitory concentration (IC50) came out at 96 µM in the experiment on HeLa, 272 µM in the experiment on A549, 767 µM in the experiment on DU-145 and 21 µM with SK-N-SH.
The matching figures for `CC(c1ccc2sc3ccccc3c2c1)n1cc(-c2ccccc2[N+](=O)[O-])nn1` (stereo unspecified): 3.9 µM (≈ 1.56 µg/mL), 136 µM, 190 µM, 126 µM and 386 µM.
For the compound `CC(c1ccc2oc3ccccc3c2c1)n1cc(-c2ccc(C(C)(C)C)cc2)nn1` (stereo unspecified), the MIC in experiment [1] is 15.8 µM (≈ 6.25 µg/mL).
As to `CC(c1ccc2oc3ccccc3c2c1)n1cc(-c2ccccc2[N+](=O)[O-])nn1` (stereo unspecified), the minimal inhibitory concentration (MIC) in experiment [1] is 16.3 µM (≈ 6.27 µg/mL).
Take `CC(c1ccc2oc3ccccc3c2c1)n1cc(CO)nn1` (stereo unspecified): the MIC in experiment [1] is 85.3 µM (≈ 25 µg/mL).
`CC(c1ccc2sc3ccccc3c2c1)n1cc(-c2ccc(-c3ccccc3)cc2)nn1` (stereo unspecified) came in with a minimum inhibitory concentration (MIC) in [1] of 14.5 µM (≈ 6.26 µg/mL).
On to `NNC(=O)c1ccncc1` [ISONIAZID], for which the minimal inhibitory concentration (MIC) in experiment [1] came out at 0.37 µM (≈ 0.0507 µg/mL).
In the case of `CCCCCCc1cn(C(C)c2ccc3oc4ccccc4c3c2)nn1` (stereo unspecified), in experiment [1], the minimum inhibitory concentration (MIC) amounted to 18 µM (≈ 6.25 µg/mL).
`CCCc1cn(C(C)c2ccc3c(c2)c2ccccc2n3C)nn1` (stereo unspecified) returned an MIC in experiment [1] of 78 µM (≈ 24.8 µg/mL).
In the case of `CC[C@@H](CO)NCCN[C@@H](CC)CO` [ETHAMBUTOL], inhibition of growth in experiment [1] (MIC) required 7.6 µM (≈ 1.55 µg/mL).
`CCCc1cn(C(C)c2ccc3oc4ccccc4c3c2)nn1` (stereo unspecified) showed a minimum inhibitory concentration (MIC) in [1] of 41 µM (≈ 12.5 µg/mL).
In the case of `CC(c1ccc2sc3ccccc3c2c1)n1cc(CO)nn1` (stereo unspecified), the MIC in experiment [1] is 20.2 µM (≈ 6.25 µg/mL).
In experiment [1], `CCCc1cn(C(C)c2ccc3sc4ccccc4c3c2)nn1` (stereo unspecified) showed a minimal inhibitory concentration (MIC) of 9.75 µM (≈ 3.13 µg/mL). The IC50 in the experiment with HeLa was determined as 87 µM; in the experiment with A549 it was 68 µM; in the experiment on DU-145 it was 96 µM; in the experiment on SK-N-SH, 93 µM.
`CCCCCCc1cn(C(C)c2ccc3sc4ccccc4c3c2)nn1` (stereo unspecified) returned a minimum inhibitory concentration (MIC) in experiment [1] of 4.3 µM (≈ 1.56 µg/mL).
In experiment [1], `CC(c1ccc2c(c1)c1ccccc1n2C)n1cc(CO)nn1` (stereo unspecified) came in with a minimal inhibitory concentration (MIC) of 81.7 µM (≈ 25 µg/mL).
As to `CC(c1ccc2c(c1)c1ccccc1n2C)n1cc(COCc2ccccc2)nn1` (stereo unspecified), the MIC in [1] turned out to be 63.1 µM (≈ 25 µg/mL).
`CC(c1ccc2sc3ccccc3c2c1)n1cc(CCc2ccccc2)nn1` (stereo unspecified): inhibition of growth in experiment [1] (MIC) required 8.17 µM (≈ 3.13 µg/mL). Also, the concentration for half-maximal inhibition (IC50) came to 79 µM in the experiment on HeLa, 78 µM in the experiment on A549 and 100 µM in the experiment with DU-145.
In experiment [1], `CC(c1ccc2sc3ccccc3c2c1)n1cc(-c2ccc(Br)cc2F)nn1` (stereo unspecified) yielded a minimal inhibitory concentration (MIC) of 3.45 µM (≈ 1.56 µg/mL). Also, the IC50 with HeLa came out at 457 µM; with A549, 219 µM; with DU-145 it was 222 µM; in the experiment on SK-N-SH, 76 µM.
In [1], `CC(c1ccc2sc3ccccc3c2c1)n1cc(-c2cc3ccccc3c3ccccc23)nn1` (stereo unspecified) came in with an MIC of 54.9 µM (≈ 25 µg/mL).
For `CC(c1ccc2oc3ccccc3c2c1)n1cc(COCc2ccccc2)nn1` (stereo unspecified), the minimal inhibitory concentration (MIC) in experiment [1] was determined as 65.2 µM (≈ 25 µg/mL).
For `CC(c1ccc2oc3ccccc3c2c1)n1cc(-c2ccccc2)nn1` (stereo unspecified), in experiment [1], 18.4 µM (≈ 6.24 µg/mL) was the least that counted as inhibitory (MIC).
As to `CC(c1ccc2sc3ccccc3c2c1)n1cc(-c2cc(F)cc(F)c2Cl)nn1` (stereo unspecified), the minimum inhibitory concentration (MIC) in [1] came to 12.5 µM (≈ 5.32 µg/mL). In addition, the half-maximal inhibitory concentration (IC50) is 116 µM with HeLa, 507 µM in the experiment on A549, 120 µM in the experiment with DU-145 and 46 µM in the experiment on SK-N-SH.
`Cc1ccc(-c2cn(C(C)c3ccc4sc5ccccc5c4c3)nn2)cc1` (stereo unspecified): the minimum inhibitory concentration (MIC) in experiment [1] was 8.48 µM (≈ 3.13 µg/mL). Further, the 50% inhibitory concentration (IC50) came to 164 µM with HeLa, 108 µM in the experiment with A549, 174 µM in the experiment on DU-145 and 32 µM in the experiment with SK-N-SH.
Compound `CCCCCCc1cn(C(C)c2ccc3c(c2)c2ccccc2n3C)nn1` (stereo unspecified) displayed a minimal inhibitory concentration (MIC) in [1] of 70 µM (≈ 25.2 µg/mL).

(Values after ChEMBL document CHEMBL2046404, “Design, synthesis, and structure-activity correlations of novel dibenzo[b,d]furan, dibenzo[b,d]thiophene, and N-methylcarbazole clubbed 1,2,3-triazoles as potent inhibitors of Mycobacterium tuberculosis” (J Med Chem, 2012).)
